Published values of several laboratories.
Protocols differ between the studies behind these lines.
Organism: Staphylococcus aureus
Read-out: microbial growth

COc1cc2ncnc(Nc3ccc(F)c(Cl)c3)c2cc1OCCCN1CCOCC1
MIC (NCTC8325): > 30 µM

CC(C)Oc1c(NC(=O)c2ccc(NC(=O)[C@H](CC(N)=O)NC(=O)c3ccc(NC(=O)c4ccccc4)cc3)cc2)ccc(C(=O)Nc2ccc(C(=O)O)cc2)c1O
MIC (ATCC29213): > 64 µg/mL

CC[C@H]1OC(=O)[C@H](C)[C@@H](O[C@H]2C[C@@](C)(OC)[C@@H](O)[C@H](C)O2)[C@H](C)[C@@H](O[C@@H]2O[C@H](C)C[C@H](N(C)C)[C@H]2O)[C@](C)(O)C[C@@H](C)C(=O)[C@H](C)[C@@H](O)[C@]1(C)O
MIC (156; clinical isolate): > 100 µM

CO[C@@H](C(=O)N1Cc2[nH]nc(NC(=O)c3ccc(N4CCN(C)CC4)cc3)c2C1)c1ccccc1
MIC (NCTC8325): > 30 µM

CC(C)Oc1c(NC(=O)c2ccc(NC(=O)[C@H](CC(N)=O)NC(=O)c3ccc(NC(=O)c4ccc(C#N)cc4)cc3)cc2)ccc(C(=O)N[C@@H]2CONC2=O)c1O
MIC (ATCC29213): > 64 µg/mL

CSc1ccc(-c2nc3ccccc3[nH]2)cc1
MIC (broth dilution; ATCC29213 MSSA): 16 µg/mL

C/N=C(/NC)c1ccc(NC(=O)/C=C/c2ccc(/C=C/C(=O)Nc3ccc(/C(=N\C)NC)cc3)cc2)cc1
MIC: 2 µg/mL

CCCCNC(=O)c1ccc(NC(=O)Nc2ccc(Cl)c(C(F)(F)F)c2)cc1
MIC (NCTC8325; 24 h): > 100 µM

C/C=C(\C)c1cc(OC(=O)c2c(C)c(Cl)c(O)c(Cl)c2O)c(C)c(O)c1C(=O)O
MIC (broth dilution; 745524): 64 µg/mL

CCCCCCC#Cc1cncc(-c2nnc(SCc3ccc(Cl)cc3)n2C)c1
MIC (MRSA; drug-resistant strain): ≥ 20 µg/mL

COc1cccc(-c2nc3ccccc3[nH]2)c1
MIC (broth dilution; ATCC29213 MSSA): 256 µg/mL

N#CC(=C(/N)Sc1ccccc1N)/C(C#N)=C(\N)Sc1ccccc1N
MIC (NCTC8325): > 30 µM

CN[C@H](CC(C)C)C(=O)N[C@H]1C(=O)N[C@@H](CC(N)=O)C(=O)N[C@H]2C(=O)N[C@H]3C(=O)N[C@H](C(=O)N[C@H](C(=O)O)c4cc(O)cc(O)c4-c4cc3ccc4O)[C@H](O)c3ccc(c(Cl)c3)Oc3cc2cc(c3O[C@@H]2O[C@H](CO)[C@@H](O)[C@H](O)[C@H]2O[C@H]2C[C@](C)(N)[C@H](O)[C@H](C)O2)Oc2ccc(cc2Cl)[C@H]1O
MIC (broth dilution; ATCC25923): 0.98 µg/mL

Fc1cc(-c2cccc3ncc(-c4cnn(C5CCNCC5)c4)nc23)cc(F)c1CN1CCOCC1
MIC (NCTC8325): > 30 µM

O=C(CCc1cc(O)c(O)c(O)c1)NCCCCCCCC[P+](c1ccccc1)(c1ccccc1)c1ccccc1.[Br-]
MIC (broth dilution; ATCC43300 MRSA; 18 h): 8 µg/mL

O=C(Nc1ccc2c(c1)OC(F)(F)O2)c1ccc(Cl)c(C(F)(F)F)c1
MIC (NCTC8325): 3 µM

CO[C@H]1[C@H](O[C@H]([C@H]2O[C@@H](n3ccc(=O)[nH]c3=O)[C@H](O)[C@@H]2O)[C@H](NCCCNC(=O)[C@H](CC(C)C)NC(=O)[C@@H](NC(=O)N[C@H](C(=O)O)C(C)C)[C@@H]2CCNC(=N)N2)C(=O)O)O[C@H](CN)[C@H]1O
MIC (NEWMAN): > 80 µg/mL

Clc1ccc(NCc2ccc(Oc3ccccn3)cc2)cc1
MIC: > 3.1 µg/mL

CNC(=O)c1cc(Oc2ccc(NC(=O)Nc3ccc(C)cc3)cc2)ccn1
MIC (NCTC8325): > 100 µM

CC1(C)S[C@@H]2[C@H](NC(=O)[C@H](N)c3ccccc3)C(=O)N2[C@H]1C(=O)O
MIC (broth dilution; 6917): 64 µg/mL

Cc1ccc(C)n1-c1ccc(-c2nnc(-c3ccc(N(C)C)cc3)[nH]2)cc1
MIC (broth dilution; ATCC11632; 18 h): 8 µg/mL
